Measurements from article PMC7041979 (The Journal of Veterinary Medical Science, 2019).

Tests used:
[1] = type: in vitro ADME, rat; conditions: for detection of ZON metabolite in mucosal and serosal buffers: LC-MS/MS
How it was run: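 Everted 10 cm segments from male, nonpregnant female and gestation day 18–19 pregnant Sprague-Dawley rats: three small-intestine parts plus distal colon. Krebs Ringer bicarbonate, pH 7.4, 95% O₂/5% CO₂, 37°C. Mucosal 25 ml; serosal 25 ml circulated at 5 ml/min. Test compound 10 µM mucosal; both sides sampled 0–60 min. Negative-ESI LC-MS/MS against bile-derived glucuronide standards; mean ± S.D., six experiments.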

cell viability = conditions: 10 µM, in vitro; cited from earlier work
[2] = after oral exposure, estimated; cited from earlier work
estrogenic activity = conditions: cited from earlier work
[3] = ZON 10 µM, 60 min, female colon
[4] = ZON 10 µM, 60 min, female proximal intestine
[5] = ZON 10 µM, 60 min, pregnant female proximal intestine

C[C@H]1CCC[C@@H](O)CCC/C=C/c2cc(O[C@@H]3O[C@H](C(=O)O)[C@@H](O)[C@H](O)[C@H]3O)cc(O)c2C(=O)O1 [α-ZOL-GA, α-Zearalenol glucuronide]
α-ZOL-GA mucosal excretion, minimum [1, 3]: 20.09 nmol
α-ZOL-GA serosal transport, minimum [1, 4]: 2.84 nmol
α-ZOL-GA serosal transport, maximum ([1]; ZON 10 µM, 60 min, pregnant female colon): 36.15 nmol
α-ZOL-GA mucosal excretion, maximum [1, 5]: 60.02 nmol

β-Zearalenol [β-ZOL]
detection of ZON metabolite in mucosal and serosal buffers ([1]; ZON 10 µM, 60 min): too low to quantify

C[C@H]1CCCC(=O)CCCCCc2cc(O)cc(O)c2C(=O)O1 [ZAN, Zearalanone]
detection of ZON metabolite in mucosal and serosal buffers ([1]; ZON 10 µM, 60 min): too low to quantify

C[C@H]1CCC[C@H](O)CCC/C=C/c2cc(O[C@@H]3O[C@H](C(=O)O)[C@@H](O)[C@H](O)[C@H]3O)cc(O)c2C(=O)O1 [β-ZOL-GA, β-Zearalenol glucuronide]
detection of ZON metabolite in mucosal and serosal buffers ([1]; ZON 10 µM, 60 min): too low to quantify

CC1CCCC(=O)CCCC=Cc2cc(OC3OC(C(=O)O)C(O)C(O)C3O)cc(OC3OC(C(=O)O)C(O)C(O)C3O)c2C(=O)O1 (stereo not drawn) [zearalenone diglucuronide, Zearalenone diglucuronide]
detection of ZON metabolite in mucosal and serosal buffers ([1]; ZON 10 µM, 60 min): too low to quantify

C[C@H]1CCCC(=O)CCC/C=C/c2cc(O)cc(O)c2C(=O)O1 [ZON, Zearalenone]
effect on cell viability (cell viability): not to affect cell viability
rate of disappearance of ZON from the mucosal compartment ([1]; ZON 10 µM in mucosal buffer, all segments): 100 to 200 nmol/h
amount of ZON transported from the mucosal side to the serosal side ([1]; ZON 10 µM, 60 min incubation, distal colon (highest)): approximately 2 nmol
recovery at 60 min, 10 µM ([1]; both, rat, pH 7.4): > 80%
ZON uptake [2]: 80–85%

Zearalenone glucuronide [ZON-GA]
ZON-GA mucosal excretion, minimum [1, 3]: 22.55 nmol
ZON-GA serosal transport, maximum [1, 3]: 49.94 nmol
ZON-GA serosal transport, minimum [1, 4]: 1.64 nmol
ZON-GA mucosal excretion, maximum [1, 5]: 85.39 nmol

C[C@H]1CCC[C@H](O)CCC/C=C/c2cc(O)cc(O)c2C(=O)O1 [α-ZOL, α-Zearalenol]
α-ZOL transport to the mucosal side relative to transport to the serosal side ([1]; ZON 10 µM, 60 min): approximately 6 times
α-ZOL mucosal excretion ([1]; ZON 10 µM, 60 min, at most, over all segments): ≤ 0.3 nmol
α-ZOL transport to the serosal side, maximum ([1]; ZON 10 µM, 60 min, colon): approximately 0.05 nmol
estrogenic activity relative to ZON (estrogenic activity): three times more potent
